Data: ChEMBL document CHEMBL1275561, “In vitro activities of doripenem, a new broad-spectrum carbapenem, against recently collected clinical anaerobic isolates, with emphasis on the Bacteroides fragilis group” (2008)
Several values for one entry are separate records, joined by “and”; a condition that tells them apart may be missing. Equal values may be shown once.

Tests used:
Assay type in all cases: functional
Finegoldia magna [1] = experiment: Antimicrobial activity against Finegoldia magna by agar dilution method in presence of beta-lactamase inhibitor Tazobactam
How it was run: (§1)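 Gram-positive anaerobes were tested by CLSI agar dilution on brucella agar enriched with 5% lysed defibrinated sheep blood and 1 μg/ml vitamin K1. Inoculum was log-phase growth at 0.5 McFarland, about 10^5 CFU/spot by replicator. Incubation was anaerobic, 37°C, 48 h. MIC was the lowest concentration with a marked growth change versus the drug-free plate. Eubacterium lentum ATCC 43055 was the control, and tests were repeated if it fell outside the CLSI range.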

[2] = test system: Peptoniphilus asaccharolyticus; experiment: Antimicrobial activity against Peptoniphilus asaccharolyticus by agar dilution method in presence of beta-lactamase inhibitor Tazobactam; how it was run: as §1
Parvimonas micra [3] = experiment: Antimicrobial activity against Micromonas micros by agar dilution method in presence of beta-lactamase inhibitor Tazobactam; how it was run: as §1
Bacteroides eggerthii [4] = experiment: Antimicrobial activity against Bacteroides eggerthii assessed as resistant isolates by agar dilution method
How it was run: (§2)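 CLSI agar dilution on enriched brucella agar (5% lysed defibrinated sheep blood, 1 μg/ml vitamin K1), plates made on test day. Log-phase inocula adjusted to 0.5 McFarland; about 10^5 CFU/spot by Steers replicator. Incubated anaerobically at 37°C for 48 h. MIC was the lowest concentration giving a marked change in growth versus the drug-free control plate. Resistance rates used CLSI anaerobe breakpoints. Controls were B. fragilis ATCC 25285 and B. thetaiotaomicron ATCC 29741.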

[5] = test system: Peptoniphilus asaccharolyticus; experiment: Antimicrobial activity against Peptoniphilus asaccharolyticus assessed as resistant isolates by agar dilution method; settings: pooled result: one value given for 4 cell lines, strains, targets or settings
How it was run: (§3)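 Agar dilution following CLSI on brucella agar with 5% lysed defibrinated sheep blood and 1 μg/ml vitamin K1, plates made on test day. Log-phase cells at 0.5 McFarland, about 10^5 CFU/spot by Steers replicator, 48 h anaerobic at 37°C. MIC read as the lowest concentration causing a marked growth change versus control. Resistance counted by CLSI anaerobe breakpoints. Eubacterium lentum ATCC 43055 served as control.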

Parabacteroides merdae [6] = experiment: Antimicrobial activity against Bacteroides merdae assessed as resistant isolates by agar dilution method; how it was run: as §2
Finegoldia magna [7] = experiment: Antimicrobial activity against Finegoldia magna assessed as resistant isolates by agar dilution method; how it was run: as §3
Peptostreptococcus sp. [8] = experiment: Antimicrobial activity against Peptostreptococcus sp. by agar dilution method in presence of beta-lactamase inhibitor Tazobactam
How it was run: (§4)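 Log-phase isolates were adjusted to 0.5 McFarland, and about 10^5 CFU/spot was delivered by Steers replicator. Plates were incubated anaerobically at 37°C for 48 h. MIC was the lowest concentration giving a marked growth change versus the control plate. Eubacterium lentum ATCC 43055 was the QC strain, with repeats when out of range.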

Propionibacterium [9] = experiment: Antimicrobial activity against Propionibacterium sp. by agar dilution method in presence of beta-lactamase inhibitor Tazobactam; how it was run: as §4
[10] = test system: Parabacteroides distasonis; experiment: Antimicrobial activity against Bacteroides distasonis assessed as resistant isolates by agar dilution method; how it was run: as §2
[Clostridium] innocuum [11] = Antimicrobial activity against Clostridium innocuum assessed as resistant isolates by agar dilution method; settings: pooled result: one value given for 4 cell lines, strains, targets or settings
Bacteroides nordii [12] = experiment: Antimicrobial activity against Bacteroides nordii assessed as resistant isolates by agar dilution method; how it was run: as §2
[13] = test system: Bacteroides thetaiotaomicron; experiment: Antimicrobial activity against Bacteroides thetaiotaomicron assessed as resistant isolates by agar dilution method; how it was run: as §2
Bacteroides ovatus [14] = experiment: Antimicrobial activity against Bacteroides ovatus assessed as resistant isolates by agar dilution method; how it was run: as §2
Bacteroides fragilis [15] = experiment: Antimicrobial activity against Bacteroides fragilis assessed as resistant isolates by agar dilution method; how it was run: as §2
Bacteroides caccae [16] = experiment: Antimicrobial activity against Bacteroides caccae assessed as resistant isolates by agar dilution method; how it was run: as §2
Propionibacterium [17] = experiment: Antimicrobial activity against Propionibacterium sp. assessed as resistant isolates by agar dilution method; how it was run: as §3
Clostridioides difficile [18] = experiment: Antimicrobial activity against Clostridium difficile by agar dilution method in presence of beta-lactamase inhibitor Tazobactam; how it was run: as §1
Cutibacterium acnes [19] = experiment: Antimicrobial activity against Propionibacterium acnes by agar dilution method in presence of beta-lactamase inhibitor Tazobactam; how it was run: as §4
Phocaeicola vulgatus [20] = experiment: Antimicrobial activity against Bacteroides vulgatus assessed as resistant isolates by agar dilution method; how it was run: as §2
Cutibacterium acnes [21] = experiment: Antimicrobial activity against Propionibacterium acnes assessed as resistant isolates by agar dilution method; how it was run: as §3
Bacteroides uniformis [22] = experiment: Antimicrobial activity against Bacteroides uniformis assessed as resistant isolates by agar dilution method; how it was run: as §2
Anaerococcus prevotii [23] = experiment: Antimicrobial activity against Anaerococcus prevotii by agar dilution method in presence of beta-lactamase inhibitor Tazobactam; how it was run: as §1
Phocaeicola vulgatus [24] = experiment: Antimicrobial activity against Bacteroides vulgatus by agar dilution method
How it was run: (§5)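 CLSI agar dilution on enriched brucella agar (5% lysed defibrinated sheep blood, 1 μg/ml vitamin K1), with drug plates made on the test day. Log-phase cells were adjusted to 0.5 McFarland, and about 10^5 CFU/spot was delivered by Steers replicator. Plates were incubated anaerobically at 37°C for 48 h. MIC was the lowest concentration giving a marked growth change versus the control plate. Controls were B. fragilis ATCC 25285 and B. thetaiotaomicron ATCC 29741.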

Clostridium tertium = experiment: Antimicrobial activity against Clostridium tertium by agar dilution method
Bacteroides caccae [25] = experiment: Antimicrobial activity against Bacteroides caccae by agar dilution method; how it was run: as §5
Clostridioides difficile [26] = experiment: Antimicrobial activity against Clostridium difficile by agar dilution method
Cutibacterium acnes [27] = experiment: Antimicrobial activity against Propionibacterium acnes by agar dilution method; how it was run: as §4
[28] = test system: Bacteroides thetaiotaomicron; experiment: Antimicrobial activity against Bacteroides thetaiotaomicron by agar dilution method; how it was run: as §5
Bacteroides uniformis [29] = experiment: Antimicrobial activity against Bacteroides uniformis by agar dilution method; how it was run: as §5
Peptostreptococcus sp. [30] = experiment: Antimicrobial activity against Peptostreptococcus sp. by agar dilution method; how it was run: as §4
Anaerococcus prevotii [31] = experiment: Antimicrobial activity against Anaerococcus prevotii by agar dilution method; how it was run: as §1
Clostridium perfringens = experiment: Antimicrobial activity against Clostridium perfringens by agar dilution method
Bacteroides nordii [32] = experiment: Antimicrobial activity against Bacteroides nordii by agar dilution method; how it was run: as §5
Bacteroides fragilis [33] = experiment: Antimicrobial activity against Bacteroides fragilis by agar dilution method; how it was run: as §5
Parvimonas micra [34] = experiment: Antimicrobial activity against Micromonas micros by agar dilution method; how it was run: as §1
Clostridium subterminale = experiment: Antimicrobial activity against Clostridium subterminale by agar dilution method
[35] = test system: Parabacteroides distasonis; experiment: Antimicrobial activity against Bacteroides distasonis by agar dilution method; how it was run: as §5
Finegoldia magna [36] = experiment: Antimicrobial activity against Finegoldia magna by agar dilution method; how it was run: as §1
Parabacteroides merdae [37] = experiment: Antimicrobial activity against Bacteroides merdae by agar dilution method; how it was run: as §5
[Clostridium] innocuum [38] = Antimicrobial activity against Clostridium innocuum by agar dilution method
[39] = test system: Peptoniphilus asaccharolyticus; experiment: Antimicrobial activity against Peptoniphilus asaccharolyticus by agar dilution method; how it was run: as §1
Bacteroides eggerthii [40] = experiment: Antimicrobial activity against Bacteroides eggerthii by agar dilution method; how it was run: as §5
[41] = test system: Clostridium paraputrificum; experiment: Antimicrobial activity against Clostridium paraputrificum by agar dilution method
Propionibacterium [42] = experiment: Antimicrobial activity against Propionibacterium sp. by agar dilution method; how it was run: as §4
Bacteroides ovatus [43] = experiment: Antimicrobial activity against Bacteroides ovatus by agar dilution method; how it was run: as §5

CCN1CCN(C(=O)N[C@@H](C(=O)N[C@@H]2C(=O)N3[C@@H]2SC(C)(C)[C@@H]3C(=O)O)c2ccccc2)C(=O)C1=O [PIPERACILLIN]
5.6%: Activity ([Clostridium] innocuum [11])
0.5 µg/mL: MIC (Finegoldia magna [1]) | MIC (Finegoldia magna [1]; Finegoldia magna, read-out: MIC) | MIC [2] | MIC ([2]; Peptoniphilus asaccharolyticus, read-out: MIC) | MIC (Parvimonas micra [3]) | MIC (Parvimonas micra [3]; Parvimonas micra, read-out: MIC) | MIC (Peptostreptococcus sp. [8]) | MIC (Peptostreptococcus sp. [8]; Peptostreptococcus sp., read-out: MIC) | MIC (Anaerococcus prevotii [23]) | MIC (Anaerococcus prevotii [23]; Anaerococcus prevotii, read-out: MIC)
0.25 µg/mL and 0.5 µg/mL: MIC (Propionibacterium [9]) | MIC (Cutibacterium acnes [19])
0.25 µg/mL: MIC (Propionibacterium [9]; Propionibacterium, read-out: MIC) | MIC (Cutibacterium acnes [19]; Cutibacterium acnes, read-out: MIC)
1%: Activity (Bacteroides fragilis [15])
1.3%: Activity [13]
2 µg/mL: MIC (Clostridioides difficile [18])
0%: Activity (Bacteroides eggerthii [4]) | Activity [5] | Activity (Parabacteroides merdae [6]) | Activity (Finegoldia magna [7]) | Activity [10] | Activity (Bacteroides nordii [12]) | Activity (Bacteroides ovatus [14]) | Activity (Bacteroides caccae [16]) | Activity (Propionibacterium [17]) | Activity (Phocaeicola vulgatus [20]) | Activity (Cutibacterium acnes [21]) | Activity (Bacteroides uniformis [22])

C[C@@H](O)[C@H]1C(=O)N2C(C(=O)O)=C(S[C@@H]3CN[C@H](C(=O)Nc4cccc(C(=O)O)c4)C3)[C@H](C)[C@H]12
2%: Activity (Bacteroides fragilis [15])
0.5 µg/mL: MIC50 (Phocaeicola vulgatus [24]) | MIC50 (Bacteroides caccae [25]) | MIC50 (Bacteroides uniformis [29]) | MIC90 (Peptostreptococcus sp. [30]) | MIC90 (Anaerococcus prevotii [31]) | MIC50 (Bacteroides fragilis [33]) | MIC90 (Parvimonas micra [34]) | MIC90 [39]
8 µg/mL: MIC90 (Clostridium tertium) | MIC90 (Clostridium subterminale) | MIC90 ([Clostridium] innocuum [38]) | MIC90 [41]
2 µg/mL: MIC90 (Phocaeicola vulgatus [24]) | MIC90 (Bacteroides caccae [25]) | MIC (Clostridioides difficile [26]) | MIC50 [28] | MIC90 (Bacteroides uniformis [29]) | MIC90 (Bacteroides nordii [32]) | MIC90 (Bacteroides fragilis [33]) | MIC90 (Parabacteroides merdae [37]) | MIC90 (Bacteroides eggerthii [40])
0%: Activity (Bacteroides eggerthii [4]) | Activity [5] | Activity (Parabacteroides merdae [6]) | Activity (Finegoldia magna [7]) | Activity [10] | Activity ([Clostridium] innocuum [11]) | Activity (Bacteroides nordii [12]) | Activity [13] | Activity (Bacteroides caccae [16]) | Activity (Propionibacterium [17]) | Activity (Phocaeicola vulgatus [20]) | Activity (Cutibacterium acnes [21]) | Activity (Bacteroides uniformis [22])
1 µg/mL: MIC50 (Bacteroides nordii [32]) | MIC50 [35] | MIC50 (Parabacteroides merdae [37]) | MIC50 (Bacteroides eggerthii [40]) | MIC50 (Bacteroides ovatus [43])
0.06 µg/mL: MIC (Cutibacterium acnes [27]) | MIC50 (Cutibacterium acnes [27]) | MIC90 (Cutibacterium acnes [27]) | MIC (Clostridium perfringens) | MIC50 (Clostridium perfringens) | MIC (Propionibacterium [42]) | MIC50 (Propionibacterium [42])
0.125 µg/mL: MIC50 (Peptostreptococcus sp. [30]) | MIC50 (Anaerococcus prevotii [31]) | MIC50 (Parvimonas micra [34]) | MIC50 (Finegoldia magna [36]) | MIC90 (Finegoldia magna [36]) | MIC50 [39]
4 µg/mL: MIC50 (Clostridium tertium) | MIC90 [28] | MIC50 (Clostridium subterminale) | MIC90 [35] | MIC50 ([Clostridium] innocuum [38]) | MIC50 [41] | MIC90 (Bacteroides ovatus [43])
2.9%: Activity (Bacteroides ovatus [14])
0.25 µg/mL: MIC90 (Clostridium perfringens) | MIC90 (Propionibacterium [42])
